Cytotoxicity data for 95 compounds are collected here from ChEMBL document CHEMBL4513216, “Probing the Open Global Health Chemical Diversity Library for Multistage-Active Starting Points for Next-Generation Antimalarials” (ACS Infect Dis, 2020).

The nature of the data set: Toxicity liver stage against HepG2, at 10uM. The data set is classed as cell-based. As to conditions: human, HepG2-A16-CD81EGFP cells; read-out: INHIBITION
Details: test concentration 10 uM, cell line HepG2-A16-CD81EGFP. In short, it runs like this:
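Uninfected HepG2-A16-CD81EGFP cells, 3 × 10^3 per well, 1536-well, plated on prespotted compound at 10 μM final, parasite-free screening media added to match infected plates; puromycin 10 μM positive, DMSO 0.5% negative; run in parallel with 48 h PbLuc assay at 37 °C, 5% CO2; viability by CellTiter-Glo luminescence, normalized to controls.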
As to `CNC(=O)CCc1cc(C2CCCCN2C)nc(C)n1` (stereo not given), the cytotoxicity at 10 µM is -0.956%.
As for `O=C1CC(c2cccnc2)C2(CCN(C(=O)c3ccncc3)CC2)N1` (stereo not given), the figure is -6.64%; as for `Cc1ncc2c(n1)CCN(C(=O)Cc1c(C)noc1C)C2`, -8.55%; as for `Cc1oc(C)c(C(=O)NCc2cccc(C(N)=O)c2)c1C`, -15.8%.
As for `CN(CCOCC1CC1)C(=O)Cn1cccc(C(F)(F)F)c1=O`, the cytotoxicity at 10 µM was -6.96%.
For the compound `CS(=O)(=O)c1cccc(C(=O)NCC2Cc3ccccc3O2)c1` (stereo not given), the cytotoxicity at 10 µM was -1.26%.
Next, `Cc1nc(N2CCOCC2)nc2c1CCN(C(=O)C1CCCCC1)CC2`: -0.152%; `COc1nc2c(cc1C(=O)NCCc1nc3c(s1)CCC3)CCC2`: 5.05%; `CC(C)CN1CCn2c(nc3cc(C(=O)NC(C)C)ccc32)C1`: 0.889%.
As for `O=C(NCc1ccccc1)N1C[C@@H]2C[C@H](C(=O)N3CCCC3)[C@H](C1)O2`, the figure is 8.46%; as for `Cc1nc(N2CCCC2)nc2c1CCN(Cc1ccco1)CC2`, -6.52%.
Take `CCN(Cc1cccc(C(=O)Nc2ncc(C)s2)c1)[C@H]1COC[C@@H]1O`: the cytotoxicity at 10 µM is -2.61%.
As for `Cc1nnc(C(C)N2CCCN(Cc3ccc(F)cc3)CC2)o1` (stereo not given), the figure is -4.92%; as for `CCOc1ccc(Cl)cc1C1CCCN1` (stereo not given), -12.3%; as for `Cc1ccc(NC(=O)C2CSCN2C(=O)c2cnsn2)c(C)c1` (stereo not given), -0.955%.
With `COc1ccc(C(=O)N2CCN(C(=O)Cn3nccc3C)CC2)cc1`, the cytotoxicity at 10 µM came out at 6.88%.
As for `O=C(NCC1CCS(=O)(=O)C1)c1ccc2cccc(Cl)c2n1` (stereo not given), the figure is -10.1%; as for `O=C(NCC1CC1)Nc1cnc2ccc(F)cc2c1O`, -8.58%; as for `Cc1nc(CN2CCCC2c2c(C)nn(C)c2Cl)oc1C` (stereo not given), -3.33%.
Next, `Cc1cnn(CC(C)NCC(=O)Nc2ccc(Cl)cn2)c1` (stereo not given): 6.05%.
As for `Cc1nc(C2CCCN2Cc2cc(Cl)c3c(c2)OCCO3)no1` (stereo not given), the figure is 7.1%.
`Cc1nnc(Cn2cc(I)cc(C)c2=O)o1`: the cytotoxicity at 10 µM is 0.0894%.
Next, `CCCN1CCN(C(=O)c2scnc2C)CC1`: -0.73%; `Cc1cnc2n(c1=O)C(CC(=O)NCc1cccs1)CS2` (stereo not given): 4.68%; `Cc1cc(C(=O)NCc2cc(C)oc2C)no1`: -9.98%.
As for `Cn1cc(CN2C[C@@H]3COC[C@]3(C(=O)NCc3cccs3)C2)cn1`, the figure is 7.22%; as for `Cc1ccc(CNC(=O)COc2ccc3c(c2)OCC3O)cc1` (stereo not given), -5.67%; as for `Cc1ccc(CN(CCCN(C)C)Cc2cnc(C)n2C)o1`, 9.96%.
Next, `O=C(NCCN1CCCCC1)c1ccn(-c2ccccc2)n1`: 7.53%.
In the case of `CN(C)C(=O)CN1C[C@H]2CC[C@@H](C1)N(Cc1ccc3nsnc3c1)C2`, the cytotoxicity at 10 µM amounted to 2.3%.
Next, `CCSCc1cccc(NC2CCN(C)C2=O)c1` (stereo not given): 1.18%.
Next, `Cc1noc(C)c1CNc1cc(N2CCCC2CO)ncn1` (stereo not given): 1.42%; `CSc1ccccc1NC(=O)C1CN(C(=O)c2ccc3c(c2)OCO3)C1`: -12.3%.
Next, `CC(C)CSCCN1CCCN(S(C)(=O)=O)CC1`: -8.17%.
On to `O=C(CC1CC1)N1CCC2(CCCN(c3ncccn3)C2)CC1`, for which the cytotoxicity at 10 µM is -71%.
As for `Cc1csc(N2CCC(NCC3(O)CCc4ccccc43)CC2)n1` (stereo not given), the figure is 0.455%; as for `CN1CCCN(c2cnn(Cc3ccc(C(C)(C)C)cc3)c(=O)c2)CC1`, 11.1%.
As for `CN1C[C@H](O)[C@]2(CCN(C(=O)NCc3ccccc3)C2)S1(=O)=O`, the figure is 4.53%; as for `N#Cc1cccnc1N1CCC(C2CCCCCN2C(=O)C2CC2)CC1` (stereo not given), 1.95%.
As for `Cc1cccc(CN2CCC3(CC2)NC(=O)C[C@H]3c2cnn(C)c2)n1`, the figure is 4.53%.
With `COc1ccc(CN2C[C@@H]3CN(Cc4cccnc4)CCO[C@@H]3C2)cc1`, the cytotoxicity at 10 µM was 10.3%.
Turning to `CC1(C)OCC(CNC(=O)c2cnn(-c3cc(Cl)ccc3Cl)c2N)O1` (stereo not given), the cytotoxicity at 10 µM was 2.84%.
As for `CCn1c(C)nnc1CN(C)C1CCN(CCOc2ccccc2)C1` (stereo not given), the figure is 0.796%; as for `Cc1cc(CN2CC[C@@H]3O[C@@H](c4nnc(C)o4)C[C@H]3C2)no1`, -103%.
As for `COc1ccc(S(=O)(=O)N2C[C@@H]3CN(C)CCO[C@@H]3C2)cc1`, the figure is 1.82%; as for `CC(C)[C@@H]1CN(c2ccc(F)cn2)C[C@H]1NS(C)(=O)=O`, 3.69%.
With `COc1ccc(NC(=O)CSc2nc(C)cc(C)n2)cn1`, the cytotoxicity at 10 µM is -0.384%.
Regarding `Cc1cccc(N(CCC(N)=O)CC(=O)Nc2ccccc2)c1`, the cytotoxicity at 10 µM was -9.5%.
For the compound `Fc1cccc(CN2CCC3(CCCN3c3ncccn3)CC2)c1`, the cytotoxicity at 10 µM is 3.62%.
As for `CO[C@@H]1CCC[C@@H](NC(=O)CCCn2cncn2)[C@H]1O`, the figure is 7.87%; as for `COCc1ncn(Cc2nc(-c3ccc(OC)c(OC)c3)oc2C)n1`, -4.77%.
As for `Cn1cc(CN2CCC[C@]3(C[C@@H](Oc4ncccc4F)CO3)C2)cn1`, the figure is 9.66%; as for `Cn1c(C(N)=O)ccc1-c1ccccc1`, 3.18%.
As for `COc1cccc(S(=O)(=O)CCN2CCCN(C(C)=O)CC2)c1`, the figure is -10.4%; as for `Cc1cc(C(=O)NC2CC(=O)N(C(C)C)C2=O)c(C)n1C(C)C` (stereo not given), -9.13%.
Regarding `CS(=O)(=O)NC[C@H]1Cn2c(-c3ccc4c(c3)OCCO4)cnc2CO1`, the cytotoxicity at 10 µM is -11.1%.
Next, `CC(C)(NC(=O)c1cnc(-c2ccccc2F)s1)C(N)=O`: 6.96%.
Next, `O=C(COc1ccccc1)N1CCC[C@]2(C[C@H](OCC3CC3)CO2)C1`: 8.68%.
Next, `CCC(C)NC(=O)CCc1ccc(OCC(F)(F)F)c(OC)c1` (stereo not given): -3.27%.
For the compound `c1cncc(OC2CCN(CCn3cc4ccccc4n3)CC2)c1`, the cytotoxicity at 10 µM is 1.48%.
Next, `CS(=O)(=O)N1CC[C@]2(C[C@H](Oc3ccccn3)CO2)C1`: -116%; `CSCCNc1ccc(C(=O)N(C)Cc2ccc3ccccc3n2)cn1`: 9.65%; `c1cncc(N2CCCC3(CN(Cc4cccs4)CCO3)C2)c1` (stereo not given): 11.5%.
For the compound `CO[C@H]1CN(S(=O)(=O)c2ccc(C)cc2)C[C@@]12CCCO2`, the cytotoxicity at 10 µM was -0.479%.
Consider `CCO[C@@H]1CC[C@H]2[C@H]1OCCN2S(=O)(=O)C1CC1`, for which the cytotoxicity at 10 µM worked out at 5.64%.
As for `c1cnc(NCc2nnn3c2CN(Cc2cccs2)CCC3)nc1`, the figure is 10.1%.
As for `CCNC(=O)N1CC[C@H]2CC(=O)N(CCN3CCNC3=O)CC[C@H]2C1`, the figure is 2.22%; as for `CC(C)(C)c1cc(NC(=O)CN2CCCC(Cn3cncn3)C2)on1` (stereo not given), 3.69%; as for `Cc1cccc(N2CCN(CCC(=O)NCc3cnc(C)cn3)CC2)c1`, -1.48%.
As for `CC1CCCCN1CCNC(=O)NCc1ccc(C#N)cc1F` (stereo not given), the figure is 0.616%; as for `O=C(c1cccnc1)N1CCc2ncnc(C3CCOC3)c2CC1` (stereo not given), 4.22%; as for `CCn1ccnc1CN1CCN(CC(O)c2cccc(F)c2)CC1` (stereo not given), 0.272%.
In the case of `Cc1nc(C)n(CC2CCCN(CCCc3ccccc3)C2)n1` (stereo not given), the cytotoxicity at 10 µM was -6.02%.
With `Cc1cc(NCc2ccc(CS(N)(=O)=O)cc2)nc(C)n1`, the cytotoxicity at 10 µM is -7.2%.
Next, `O=C(c1ccc(-n2cccn2)c(F)c1)N1CCCN2CCCC2C1` (stereo not given): -3.9%.
Next, `COC[C@H]1CC[C@@H]2[C@@H](CCN2Cc2ccccn2)O1`: -72.6%.
Next, `CCN(CC)C(=O)C1CCCN(c2ncnc3oc(C)nc23)C1` (stereo not given): 1.61%.
For the compound `CN(Cc1ccco1)C(=O)NCc1nnc2n1CCC2`, the cytotoxicity at 10 µM was found to be 16.9%.
As for `CNc1cc(C2CN(Cc3csc(C)n3)CCO2)nc(C)n1` (stereo not given), the figure is -1.6%; as for `COc1ccc(NC(=O)CSc2nncn2-n2cccc2)c(OC)c1`, -2.74%; as for `CC(=O)N1CCC2(CC1)CN(C)C(=O)C[C@H]2C(F)(F)F`, -161%.
Next, `Cc1nn(C)c(C)c1C1COCCN1C(=O)c1ccccc1` (stereo not given): -10.2%; `CCCS(=O)(=O)N1CCC(NC(=O)c2cc(C)c(CC)s2)CC1`: 18.4%.
Next, `COCCc1noc(CNC2CCCN(c3cccnn3)C2)n1` (stereo not given): -13.7%; `CCCc1ccc(CN2CCN(C(=O)NCC)[C@H]3CS(=O)(=O)C[C@H]32)o1`: 2.71%; `Cc1ccc(-c2cc(C(=O)NCCCc3csc(N)n3)[nH]n2)s1`: 81.7%.
For the compound `Cc1ccc(CN2CCN(C(=O)c3ccccc3O)C(C)C2=O)cc1` (stereo not given), the cytotoxicity at 10 µM is 6.31%.
Next, `CN(C)c1nc2c(c(=O)[nH]1)Cc1ccccc1OC2`: -104%; `CC(C)(C)c1cc(C[C@H]2CNCC[C@H]2CC(=O)N2CCCCC2)no1`: -1.91%; `CN(C)C(=O)NC1COC2(CCN(S(=O)(=O)c3ccccc3)CC2)C1` (stereo not given): -88.5%.
On to `CCCNc1ncc(CN2CCC3(CCNC(=O)CC3)CC2)cn1`, for which the cytotoxicity at 10 µM is -166%.
Next, `CSCCCN1CCn2nc(CNC(=O)N(C)C)cc2C1`: -2.66%.
As for `CCN(c1ccc(C(=O)N(Cc2cnn(C)c2)C(C)C)cn1)C(C)C`, the figure is 16.2%; as for `CC(C)c1nc(CN(C)C(=O)[C@H](N)Cc2ccc(Cl)cc2)cs1`, -154%.
As for `CCOC(=O)c1cnn(-c2cc(C)ccn2)c1N`, the figure is 11.3%.
